Laboratory results from ChEMBL document CHEMBL4038284, “Synthesis of novel quinoline-based 4,5-dihydro-1H-pyrazoles as potential anticancer, antifungal, antibacterial and antiprotozoal agents” (Eur J Med Chem, 2017).

What was measured:
Assay type in all cases: functional
CCRF-CEM = assay: Growth inhibition of human CCRF-CEM cells incubated for 48 hrs by sulforhodamine B assay; conditions: for CC50: read-out: LC50 (the source's name)
Outline: (§1)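 NCI 60-line screen. Cells in RPMI-1640 with 5% FBS and 2 mM L-glutamine, preincubated 24 h, then time-zero plates TCA-fixed. Compounds from DMSO stocks given at five final concentrations (100, 10, 1.0, 0.1, 0.01 µM) for 48 h at 37 °C, 5% CO2. Cells fixed with 10% TCA, SRB-stained, read at 515 nm. GI50 is the concentration giving 50% lower net protein increase versus control.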

HL-60(TB) = assay: Growth inhibition of human HL-60(TB) cells incubated for 48 hrs by sulforhodamine B assay; conditions: HL-60, 48 h; for CC50: read-out: LC50 (the source's name); outline: as §1
MOLT-4 = assay: Growth inhibition of human MOLT4 cells incubated for 48 hrs by sulforhodamine B assay; conditions: MOLT-4, 48 h; for CC50: read-out: LC50 (the source's name); outline: as §1
RPMI-8226 = assay: Growth inhibition of human RPMI8226 cells incubated for 48 hrs by sulforhodamine B assay; conditions: RPMI-8226, 48 h; for CC50: read-out: LC50 (the source's name); outline: as §1
SR = assay: Growth inhibition of human SR cells incubated for 48 hrs by sulforhodamine B assay; conditions: for CC50: read-out: LC50 (the source's name); outline: as §1
HOP-62 = assay: Growth inhibition of human HOP62 cells incubated for 48 hrs by sulforhodamine B assay; conditions: HOP-62, 48 h; for CC50: read-out: LC50 (the source's name)
Outline: (§2)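 NCI five-dose SRB assay (100, 10, 1.0, 0.1, 0.01 µM) with 48 h exposure in RPMI-1640 with 5% FBS and 2 mM L-glutamine. Cells fixed with TCA and stained with SRB, read at 515 nm. GI50 is the concentration where [(Ti−Tz)/(C−Tz)]×100 = 50.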

NCI-H226 = assay: Growth inhibition of human NCI-H226 cells incubated for 48 hrs by sulforhodamine B assay; conditions: NCI-H226, 48 h; for CC50: read-out: LC50 (the source's name); outline: as §1
COLO 205 = assay: Growth inhibition of human COLO205 cells incubated for 48 hrs by sulforhodamine B assay; conditions: COLO 205, 48 h; for CC50: read-out: LC50 (the source's name); outline: as §2
HCC 2998 = assay: Growth inhibition of human HCC2998 cells incubated for 48 hrs by sulforhodamine B assay; conditions: HCC 2998, 48 h; for CC50: read-out: LC50 (the source's name); outline: as §1
HCT-15 = assay: Growth inhibition of human HCT15 cells incubated for 48 hrs by sulforhodamine B assay; conditions: HCT-15, 48 h; outline: as §1
HT-29 = assay: Growth inhibition of human HT-29 cells incubated for 48 hrs by sulforhodamine B assay; conditions: HT-29, 48 h
Outline: (§3)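 Five-dose NCI SRB assay at 100, 10, 1.0, 0.1 and 0.01 μM for 48 h at 37 °C, 5% CO2. Medium was RPMI-1640 with 5% FBS and 2 mM glutamine. Time-zero plates were TCA-fixed at compound addition, A515 read after SRB staining. GI50 was solved from [(Ti−Tz)/(C−Tz)]×100 = 50. Values beyond the tested range are given as > or <.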

SF-539 = assay: Growth inhibition of human SF539 cells incubated for 48 hrs by sulforhodamine B assay; conditions: SF-539, 48 h; for CC50: read-out: LC50 (the source's name)
Outline: (§4)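 NCI-60 panel cells grown in RPMI-1640 with 5% FBS and 2 mM L-glutamine, preincubated 24 h at 37 °C/5% CO2. Time-zero plates were TCA-fixed at compound addition. DMSO stocks were diluted in medium and tested at five final concentrations (100, 10, 1.0, 0.1, 0.01 µM) for 48 h. Cells were TCA-fixed, stained with SRB and read at 515 nm. GI50 = 50% lower net protein increase versus control.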

SNB-19 = assay: Growth inhibition of human SNB19 cells incubated for 48 hrs by sulforhodamine B assay; conditions: SNB-19, 48 h; for CC50: read-out: LC50 (the source's name); outline: as §4
SNB-75 = assay: Growth inhibition of human SNB75 cells incubated for 48 hrs by sulforhodamine B assay; conditions: SNB-75, 48 h; for CC50: read-out: LC50 (the source's name); outline: as §1
LOX IMVI = assay: Growth inhibition of human LOXIMVI cells incubated for 48 hrs by sulforhodamine B assay; conditions: for CC50: read-out: LC50 (the source's name); outline: as §3
M14 = assay: Growth inhibition of human M14 cells incubated for 48 hrs by sulforhodamine B assay; conditions: M14, 48 h; outline: as §3
MDA-MB-435 = assay: Growth inhibition of human MDA-MB-435 cells incubated for 48 hrs by sulforhodamine B assay; conditions: MDA-MB-435, 48 h; outline: as §3
SK-MEL-28 = assay: Growth inhibition of human SK-MEL-28 cells incubated for 48 hrs by sulforhodamine B assay; conditions: SK-MEL-28, 48 h; for CC50: read-out: LC50 (the source's name); outline: as §4
UACC-62 = assay: Growth inhibition of human UACC62 cells incubated for 48 hrs by sulforhodamine B assay; conditions: UACC-62, 48 h; for CC50: read-out: LC50 (the source's name); outline: as §1
IGROV-1 = assay: Growth inhibition of human IGROV1 cells incubated for 48 hrs by sulforhodamine B assay; conditions: IGROV-1, 48 h; for CC50: read-out: LC50 (the source's name); outline: as §1
OVCAR-3 = assay: Growth inhibition of human OVCAR3 cells incubated for 48 hrs by sulforhodamine B assay; conditions: OVCAR-3, 48 h; for CC50: read-out: LC50 (the source's name); outline: as §3
OVCAR-4 = assay: Growth inhibition of human OVCAR4 cells incubated for 48 hrs by sulforhodamine B assay; conditions: OVCAR-4, 48 h; outline: as §3
OVCAR-8 = assay: Growth inhibition of human OVCAR8 cells incubated for 48 hrs by sulforhodamine B assay; conditions: OVCAR-8, 48 h; outline: as §3
786-0 = assay: Growth inhibition of human 786-0 cells incubated for 48 hrs by sulforhodamine B assay; conditions: 786-0, 48 h; outline: as §2
ACHN = assay: Growth inhibition of human ACHN cells incubated for 48 hrs by sulforhodamine B assay; conditions: for CC50: read-out: LC50 (the source's name); outline: as §1
RXF 393 = assay: Growth inhibition of human RXF393 cells incubated for 48 hrs by sulforhodamine B assay; conditions: RXF 393, 48 h; for CC50: read-out: LC50 (the source's name); outline: as §3
SN12C = assay: Growth inhibition of human SN12C cells incubated for 48 hrs by sulforhodamine B assay; outline: as §4
TK-10 = assay: Growth inhibition of human TK10 cells incubated for 48 hrs by sulforhodamine B assay; conditions: TK-10, 48 h; for CC50: read-out: LC50 (the source's name); outline: as §1
MDA-MB-231 = assay: Growth inhibition of human MDA-MB-231 cells incubated for 48 hrs by sulforhodamine B assay; conditions: MDA-MB-231, 48 h; outline: as §3
MDA-MB-468 = assay: Growth inhibition of human MDA-MB-468 cells incubated for 48 hrs by sulforhodamine B assay; conditions: MDA-MB-468, 48 h; outline: as §3
[1] = read-out: LC50 (the source's name)

With `COc1ccc(C(=O)/C=C/c2cccc(Nc3ccnc4cc(Cl)ccc34)c2)cc1` the GI50 (CCRF-CEM) was 2880 nM, the CC50 (CCRF-CEM) was > 100000 nM and the GI50 (HL-60(TB)) was 2980 nM. For the same molecule, the CC50 (HL-60(TB)) was > 100000 nM, the GI50 (MOLT-4) was 2900 nM and the CC50 (MOLT-4) was > 100000 nM. For the same molecule, the GI50 (RPMI-8226) was 570 nM, the CC50 (RPMI-8226) was > 100000 nM and the GI50 (SR) was 490 nM. For the same molecule, the CC50 (SR) was > 100000 nM, the GI50 (HOP-62) was 1440 nM and the CC50 (HOP-62) was > 100000 nM. For the same molecule, the GI50 (NCI-H226) was 1780 nM, the CC50 (NCI-H226) was > 100000 nM and the GI50 (COLO 205) was 3850 nM. The CC50 (COLO 205) was > 100000 nM, the CC50 (HCC 2998) was > 100000 nM and the GI50 (HCT-15) was 2040 nM. For the same molecule, the CC50 (HCT-15; [1]) was > 100000 nM, the GI50 (HT-29) was 1640 nM and the LC50 (HT-29) was > 100000 nM. The GI50 (SF-539) was 1700 nM, the CC50 (SF-539) was > 100000 nM and the GI50 (SNB-19) was 2260 nM. For the same molecule, the CC50 (SNB-19) was > 100000 nM, the GI50 (SNB-75) was 1510 nM and the CC50 (SNB-75) was > 100000 nM. The GI50 (LOX IMVI) was 1580 nM, the CC50 (LOX IMVI) was > 100000 nM and the GI50 (M14) was 1600 nM. The CC50 (M14; [1]) was > 100000 nM, the GI50 (MDA-MB-435) was 2130 nM and the CC50 (MDA-MB-435; [1]) was > 100000 nM. The GI50 (SK-MEL-28) was 1870 nM, the CC50 (SK-MEL-28) was > 100000 nM and the GI50 (UACC-62) was 1190 nM. For the same molecule, the CC50 (UACC-62) was > 100000 nM, the GI50 (IGROV-1) was 1440 nM and the CC50 (IGROV-1) was > 100000 nM. The GI50 (OVCAR-3) was 1690 nM, the CC50 (OVCAR-3) was > 100000 nM and the GI50 (OVCAR-4) was 1000 nM. The GI50 (OVCAR-8) was 2260 nM, the LC50 (concentration causing 50% net cell kill) (OVCAR-8) was > 100000 nM and the GI50 (786-0) was 1480 nM. For the same molecule, the LC50 (786-0) was 77700 nM, the GI50 (ACHN) was 1730 nM and the CC50 (ACHN) was > 100000 nM. The GI50 (RXF 393) was 1820 nM, the CC50 (RXF 393) was > 100000 nM and the GI50 (SN12C) was 1300 nM. The CC50 (SN12C; [1]) was > 100000 nM, the GI50 (TK-10) was 1640 nM and the CC50 (TK-10) was > 100000 nM. For the same molecule, the GI50 (MDA-MB-231) was 1910 nM, the CC50 (MDA-MB-231; [1]) was > 100000 nM and the GI50 (MDA-MB-468) was 580 nM. For the same molecule, the CC50 (MDA-MB-468; [1]) was > 100000 nM.
With `COc1cc(C(=O)/C=C/c2cccc(Nc3ccnc4cc(Cl)ccc34)c2)cc(OC)c1OC` the GI50 (CCRF-CEM) was 360 nM, the CC50 (CCRF-CEM) was > 100000 nM and the GI50 (HL-60(TB)) was 1820 nM. For the same molecule, the CC50 (HL-60(TB)) was > 100000 nM, the GI50 (MOLT-4) was 1790 nM and the CC50 (MOLT-4) was > 100000 nM. The GI50 (RPMI-8226) was 310 nM, the CC50 (RPMI-8226) was > 100000 nM and the GI50 (SR) was 320 nM. For the same molecule, the CC50 (SR) was > 100000 nM, the GI50 (HOP-62) was 680 nM and the CC50 (HOP-62) was 6060 nM. The GI50 (NCI-H226) was 1270 nM, the CC50 (NCI-H226) was 6850 nM and the GI50 (COLO 205) was 1340 nM. For the same molecule, the CC50 (COLO 205) was > 100000 nM, the GI50 (HCC 2998) was 1720 nM and the CC50 (HCC 2998) was 5990 nM. The GI50 (HCT-15) was 520 nM, the GI50 (HT-29) was 320 nM and the LC50 (HT-29) was 5510 nM. It also gave a GI50 (SF-539) of 1360 nM, a CC50 (SF-539) of 5270 nM and a GI50 (SNB-19) of 1180 nM. For the same molecule, the CC50 (SNB-19) was 5080 nM, the GI50 (SNB-75) was 1310 nM and the CC50 (SNB-75) was > 100000 nM. The GI50 (LOX IMVI) was 370 nM, the CC50 (LOX IMVI) was 3950 nM and the GI50 (M14) was 1410 nM. The GI50 (MDA-MB-435) was 470 nM, the GI50 (SK-MEL-28) was 1510 nM and the CC50 (SK-MEL-28) was 5980 nM. The GI50 (UACC-62) was 1030 nM, the CC50 (UACC-62) was 5400 nM and the GI50 (IGROV-1) was 1320 nM. For the same molecule, the CC50 (IGROV-1) was > 100000 nM, the GI50 (OVCAR-3) was 390 nM and the CC50 (OVCAR-3) was 3850 nM. It also gave a GI50 (OVCAR-4) of 1260 nM, a CC50 (OVCAR-4; [1]) of 5260 nM and a GI50 (OVCAR-8) of 520 nM. For the same molecule, the LC50 (concentration causing 50% net cell kill) (OVCAR-8) was 7070 nM, the GI50 (786-0) was 560 nM and the LC50 (786-0) was 4890 nM. The GI50 (ACHN) was 1240 nM, the CC50 (ACHN) was 4990 nM and the GI50 (RXF 393) was 1080 nM. For the same molecule, the CC50 (RXF 393) was 5670 nM, the GI50 (SN12C) was 1160 nM and the GI50 (TK-10) was 1450 nM. The CC50 (TK-10) was 6110 nM, the GI50 (MDA-MB-231) was 1810 nM and the GI50 (MDA-MB-468) was 1130 nM.
